Assay outcomes as filed in PubChem BioAssay.
Lipid droplet – hepatic lipid droplet formation modulation; AID 1656; inhibition, % at 6.5 µM; 0.4% of 240,000 active; AML12 mouse hepatocytes, oleate lipid droplets, BODIPY imaging;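 active = lipid droplet intensity inhibited by at least 50%, with more than 500 cells counted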
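System: AML12 hepatocytes (mouse). Probe or stimulus: oleic acid at 100 µM to induce lipid droplet formation. Times: overnight treatment with compound plus oleate. Detection: Image-based BODIPY and DAPI two-channel analysis. Evaluation: percent inhibition of filter-corrected integrated lipid droplet intensity per well.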
MOR-DOR ag – agonists of human mu-delta opioid receptor heterodimerization. P35372+P41143. cells, OPRM1-OPRD1 heterodimerization, luminescence. activation, % at 9.3 µM. 0.3% of 340,000 active. AID 504326; in the data active = activation above about 18%
Target sequence (P35372 whole entry, looked up): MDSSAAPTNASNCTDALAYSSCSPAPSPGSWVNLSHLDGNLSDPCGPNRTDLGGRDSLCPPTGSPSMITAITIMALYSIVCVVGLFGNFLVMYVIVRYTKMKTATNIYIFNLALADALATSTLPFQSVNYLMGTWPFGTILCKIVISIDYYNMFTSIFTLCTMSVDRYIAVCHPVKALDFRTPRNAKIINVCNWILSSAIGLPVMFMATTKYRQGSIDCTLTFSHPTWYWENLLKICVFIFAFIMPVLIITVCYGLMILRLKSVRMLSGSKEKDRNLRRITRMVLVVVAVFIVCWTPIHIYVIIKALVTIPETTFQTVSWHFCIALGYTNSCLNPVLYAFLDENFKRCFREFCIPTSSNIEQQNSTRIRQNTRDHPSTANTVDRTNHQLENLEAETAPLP
Target sequence (P41143 whole entry, looked up): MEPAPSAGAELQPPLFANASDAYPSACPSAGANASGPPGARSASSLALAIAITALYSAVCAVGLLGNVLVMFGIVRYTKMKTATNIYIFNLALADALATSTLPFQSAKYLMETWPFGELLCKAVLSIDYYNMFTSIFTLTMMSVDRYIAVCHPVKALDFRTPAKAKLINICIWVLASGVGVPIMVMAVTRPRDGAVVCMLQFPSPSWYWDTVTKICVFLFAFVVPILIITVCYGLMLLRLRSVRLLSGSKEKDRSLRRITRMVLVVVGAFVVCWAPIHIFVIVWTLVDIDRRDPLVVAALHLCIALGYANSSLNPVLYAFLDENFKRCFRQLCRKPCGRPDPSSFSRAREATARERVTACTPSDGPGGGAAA
HTR5A inv ag – counter-screen for OPRM1-OPRD1 inverse agonists: human HTR5A inverse agonism; HTR5A cell line, luminescence; 0.083% of 340,000 active; inhibition, % at 9.3 µM; AID 504634; in the data active = inhibition mostly above about 23%, no sharp cut-off; inactive = mostly below about 18%
MOR-DOR inv ag-1 – inverse agonist of human OPRM1-OPRD1 heterodimerization. 0.21% of 340,000 active. cell-based MOR-DOR heterodimer luminescence, inverse agonism. inhibition, % at 9.3 µM. P35372+P41143; in the data active = inhibition above about 22%, passing the limit was not always enough
HTR5A ag ctr – activates human HTR5A in OPRM1-OPRD1 agonist counter-screen; AID 504692; activation, % at 9.3 µM; HTR5A agonist assay, luminescence, cell-based; 0.61% of 340,000 active; P47898; in the data active = activation mostly above about 9.5%, no sharp cut-off; inactive = mostly below about 7.6%
MOR-DOR inv ag-2 – opioid heterodimer inverse agonism, HTR5A counter-screen; shares compounds with HTR5A inv ag; inhibition, % at 9.3 µM; 190 tested, under 10 active; U2OS counter-screen cells, complementation luminescence
HTR5A inv confrm – HTR5A (human) inverse agonism, confirmation; shares compounds with HTR5A inv ag; inhibition, % at 9.3 µM; HTR5A-expressing cells, luminescence; AID 504916; 190 tested, under 10 active
A number is an active result. Only some compounds are listed: those with a hit (about 1.4% of all), similar ones and a draw of the others. Unless noted, the rule behind the calls is not given here.

CN(C)/N=C/c1cc([N+](=O)[O-])ccc1O was read as Lipid droplet inactive, MOR-DOR ag inactive, HTR5A inv ag 28.1, MOR-DOR inv ag-1 inactive, HTR5A ag ctr inactive, MOR-DOR inv ag-2 inactive and HTR5A inv confrm inactive.
COC(=O)c1ccc(NC(=S)N2CCCC2)cc1 was read as Lipid droplet inactive, MOR-DOR ag inactive, HTR5A inv ag inactive, MOR-DOR inv ag-1 inactive and HTR5A ag ctr inactive.
CCc1c(C2(O)CCCCC2)[nH]c2ccc(C#N)cc12 was read as MOR-DOR ag inactive, HTR5A inv ag inactive, MOR-DOR inv ag-1 inactive and HTR5A ag ctr inactive.
Screening C=CC[n+]1c(-c2ccc(Cl)cc2Cl)csc1Nc1c(C)n(C)n(-c2ccccc2)c1=O returned Lipid droplet inactive, MOR-DOR ag inactive, HTR5A inv ag 35.8, MOR-DOR inv ag-1 inactive, HTR5A ag ctr inactive, MOR-DOR inv ag-2 inactive and HTR5A inv confrm inactive.
CCOC(=O)C1(CCOc2ccccc2)CCN(Cc2ccccc2O)CC1 was read as MOR-DOR ag inactive, HTR5A inv ag inactive, MOR-DOR inv ag-1 inactive and HTR5A ag ctr inactive.
`Cc1cccc(C(=O)NNC(=O)c2ccccc2C)c1` gave Lipid droplet inactive, MOR-DOR ag inactive, HTR5A inv ag inactive, MOR-DOR inv ag-1 inactive and HTR5A ag ctr inactive.
For O=C(C[n+]1ccccc1)N/N=C/c1cc(Br)cc(Br)c1O the results were Lipid droplet inactive, MOR-DOR ag inactive, HTR5A inv ag 41.0, MOR-DOR inv ag-1 inactive, HTR5A ag ctr inactive, MOR-DOR inv ag-2 inactive and HTR5A inv confrm inactive.
For CC(C)(C)C(=O)NC(=S)NNC(=O)C(c1ccccc1)c1ccccc1 the results were Lipid droplet inactive, MOR-DOR ag inactive, HTR5A inv ag 44.6, MOR-DOR inv ag-1 inactive, HTR5A ag ctr inactive, MOR-DOR inv ag-2 inactive and HTR5A inv confrm inactive.
`COc1ccc(/C=C(/NC(=O)c2cccs2)C(=O)NCc2ccco2)cc1OC` gave Lipid droplet inactive, MOR-DOR ag inactive, HTR5A inv ag 43.5, MOR-DOR inv ag-1 inactive, HTR5A ag ctr inactive, MOR-DOR inv ag-2 inactive and HTR5A inv confrm inactive.
`O=C(CC12CCC(CC1)C2)NCc1ccc2c(c1)OCO2` gave Lipid droplet inactive, MOR-DOR ag inactive, HTR5A inv ag 27.5, MOR-DOR inv ag-1 inactive, HTR5A ag ctr inactive, MOR-DOR inv ag-2 inactive and HTR5A inv confrm inactive.
Screening O=C1C(c2c(O)[nH]c3ccccc23)=Nc2ccccc21 returned Lipid droplet inactive, MOR-DOR ag inactive, HTR5A inv ag inactive, MOR-DOR inv ag-1 inactive and HTR5A ag ctr inactive.
For Oc1cccc2ccc(/C=C/c3ccccc3Cl)nc12 the results were Lipid droplet inactive, MOR-DOR ag inactive, HTR5A inv ag 62.2, MOR-DOR inv ag-1 inactive, HTR5A ag ctr inactive, MOR-DOR inv ag-2 inactive and HTR5A inv confrm 47.1.
Screening OCC[C@@H]1C[C@H](O)[C@@H](O)[C@@]2(OCCCc3ccccc32)O1 returned Lipid droplet inactive, MOR-DOR ag inactive, HTR5A inv ag 43.9, MOR-DOR inv ag-1 inactive, HTR5A ag ctr inactive, MOR-DOR inv ag-2 inactive and HTR5A inv confrm inactive.
CSc1ccc(NC(=O)NCc2ccccc2)cc1 was read as MOR-DOR ag inactive, HTR5A inv ag 31.3, MOR-DOR inv ag-1 inactive, HTR5A ag ctr inactive, MOR-DOR inv ag-2 inactive and HTR5A inv confrm inactive.
`COc1ccc(N2CCN(S(=O)(=O)c3cc4c(cc3C)N(C(C)=O)CCO4)CC2)cc1` gave Lipid droplet inactive, MOR-DOR ag inactive, HTR5A inv ag inactive, MOR-DOR inv ag-1 inactive and HTR5A ag ctr inactive.
For Cc1cc2n(n1)C(c1ccc3c(c1)OCO3)Nc1c(C)cccc1-2 (stereo not given) the results were Lipid droplet inactive, MOR-DOR ag inactive, HTR5A inv ag 32.8, MOR-DOR inv ag-1 inactive, HTR5A ag ctr inactive, MOR-DOR inv ag-2 inactive and HTR5A inv confrm inactive.
COc1cccc(OCC(=O)Nc2c3c(nn2-c2ccccc2)CS(=O)(=O)C3)c1 was read as Lipid droplet inactive, MOR-DOR ag inactive, HTR5A inv ag inactive, MOR-DOR inv ag-1 inactive and HTR5A ag ctr inactive.
`O=C(c1cccs1)c1no[n+]([O-])c1C(=O)c1cccs1` gave MOR-DOR ag inactive, HTR5A inv ag inactive, MOR-DOR inv ag-1 inactive and HTR5A ag ctr inactive.
For CCC[C@H](CN[C@@H](CNC)[C@H](C)CC)NCCc1cc(C(F)(F)F)cc(C(F)(F)F)c1 the results were Lipid droplet inactive, MOR-DOR ag inactive, HTR5A inv ag inactive, MOR-DOR inv ag-1 inactive and HTR5A ag ctr inactive.
